Data set [1] has as its system Shh signaling (Gli1 activation) in NIH 3T3 cells. The data set can be described thus: Gli-responsive luciferase reporter assay in Shh-transfected NIH 3T3 cells. The data set is classed as cell-based. To be noted: for Gli-responsive luciferase activation (FL/RL ratio): NIH 3T3 cells cotransfected with Shh, 10 μM, 24 h. The procedure, abridged:
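NIH 3T3 cells cotransfected with pRL-TK, 8XGliBS-firefly luciferase (or mutant reporter) and Shh plasmids. Seeded 24 h later at 1×10^6 cells/well and grown to confluence. Treated 24 h with DMSO or 10 μM test compound. Firefly and Renilla luciferase measured in lysates; FL/RL ratio normalized to DMSO-treated cells.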
A general note: In a reporter assay the amount or activity of a reporter protein is the signal.

Data set [2] concerns Gli1 activation in Shh Light II cells. Kind of data set: Gli luciferase reporter assay in Shh Light II cells. In kind it is cell-based. To be noted: 10 μM RU-SKI 43, 24 h. The procedure, abridged: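 Shh Light II cells (stable Gli1 luciferase reporter) grown to confluence, moved to 0.5% serum medium, and exposed 24 h to DMSO or 10 μM test compound, with or without 100 nM SAG or 1 μg/mL Shh (C24II). Dual firefly/Renilla luciferase read in lysates. FL/RL ratio normalized to cells given DMSO or compound alone; experiment done at least twice.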

Data set [3] deals with T1, Porcupine (Mus musculus, UniProt Q9JJJ7).
T1 sequence (Q9JJJ7 1-461): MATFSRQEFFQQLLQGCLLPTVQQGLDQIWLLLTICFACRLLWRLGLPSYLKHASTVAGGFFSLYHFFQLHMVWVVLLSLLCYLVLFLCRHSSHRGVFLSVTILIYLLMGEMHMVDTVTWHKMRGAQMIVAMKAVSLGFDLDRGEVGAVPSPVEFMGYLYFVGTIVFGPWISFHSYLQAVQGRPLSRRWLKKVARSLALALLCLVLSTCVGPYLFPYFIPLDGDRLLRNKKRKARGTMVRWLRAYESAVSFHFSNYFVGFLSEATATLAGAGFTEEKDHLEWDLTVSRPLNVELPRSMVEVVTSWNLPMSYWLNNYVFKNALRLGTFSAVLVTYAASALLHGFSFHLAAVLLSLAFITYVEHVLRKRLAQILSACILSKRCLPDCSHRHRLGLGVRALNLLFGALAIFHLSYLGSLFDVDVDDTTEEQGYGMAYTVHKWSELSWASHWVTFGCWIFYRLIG
Kind of data set: Wnt3a fatty acylation by Porcupine in L Wnt-3a cells. The data set is classed as cell-based. To be noted: Mouse L Wnt-3a cells, FLAG-Porcupine. The gist of the method:
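Mouse L-Wnt3a cells transfected with 6 μg FLAG-Porcupine or empty vector. After 48 h, serum-starved 3 h in DMEM with 2% dialyzed FCS plus DMSO, 10 μM test compound or 100 nM reference Porcupine inhibitor. Labeled 6 h with 40 μCi 125I-iodo-pentadecanoate. Wnt3a and FLAG-Porcupine immunoprecipitated 16 h at 4°C, then SDS-PAGE, western blot, phosphorimaging. Duplicates, repeated three times.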

Data set [4] has as its system paracrine Shh signaling in C3H10T1/2 cells. The data set can be described thus: C3H10T1/2 alkaline phosphatase reporter assay. In kind it is cell-based. The gist of the method: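 C3H10T1/2 reporter cells and COS-1 cells transfected with HA-Hhat and Shh plasmids plated alone or cocultured (4:1), 24 h at 37°C. Medium then switched to DMSO or 10 μM test compound for 72 h, with re-addition at 48 h. Alkaline phosphatase measured in lysates with a fluorogenic FDP substrate kit, read over 30 min at 5-min intervals; mean ± SD, n=3.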

Data set [5] can be described thus: Half-life in mouse plasma after IV administration. In kind it is in vivo.
The subject of data set [6] is palmitoylation of Fyn. The data set can be described thus: Fyn palmitoylation in COS-1 cells. The data set is classed as cell-based. To be noted: COS-1 cells expressing Fyn. The gist of the method: (§1)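 COS-1 cells co-transfected with Shh and HA-Hhat plus H-Ras or Fyn. Test compound or DMSO was added the night before or at the start of serum starvation. Cells were starved 1 h in DMEM with 2% dialyzed FCS, then labeled with 15–30 μCi/ml 125I-iodo-palmitate for 4 h at 37°C. Lysates in RIPA were cleared at 100,000xg, immunoprecipitated 16 h at 4°C, run on 12.5% SDS-PAGE and phosphorimaged. Duplicates, repeated ≥3 times.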

For data set [7], the system named is Shh signaling in SuFu−/− cells. Kind of data set: Gli luciferase reporter assay in SuFu-/- cells. The data set is classed as cell-based, murine. To be noted: 10 μM, 24h. The gist of the method: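 SuFu−/− mouse embryonic fibroblasts transfected with wild-type or mutant 8XGliBS-firefly luciferase plus pRL-TK Renilla plasmids. Reseeded 24 h later, grown to confluence, then given DMSO or 10 μM test compound for 24 h. Dual luciferase measured in lysates as FL/RL ratio; mean ± SD (n=2–4), experiment run at least twice.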

In data set [8] the test system is palmitoylation of H-Ras. Kind of data set: H-Ras palmitoylation in COS-1 cells. In kind it is cell-based. To be noted: COS-1 cells expressing H-Ras N17. The procedure, abridged: as §1
Data set [9] has as its system Hhat-mediated Shh palmitoylation in COS-1 cells. Kind of data set: Shh palmitoylation in COS-1 cells. The data set is classed as cell-based. The procedure, abridged:
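COS-1 cells transfected with Shh and HA-Hhat given test compound or DMSO overnight or from the start of […] serum starvation (DMEM, 2% dialyzed FCS). Labeled 4 h at 37°C with 15–30 μCi/ml 125I-iodo-palmitate. Lysed in RIPA, ultracentrifuged, immunoprecipitated 16 h at 4°C, SDS-PAGE with western blot and phosphorimaging. Duplicates, repeated at least three times.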

Data set [10] has as its system myristoylation of c-Src. The data set can be described thus: c-Src myristoylation in COS-1 cells. The data set is classed as cell-based. To be noted: COS-1 cells expressing c-Src. The gist of the method: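 COS-1 cells were transfected with Shh, HA-Hhat and Src, with test compound or DMSO added the night before or at the start of starvation. After 1 h starvation in DMEM with 2% dialyzed FCS, 30 μCi/ml 125I-iodo-tridecanoate was added for 4 h at 37°C. RIPA lysates were cleared at 100,000xg, immunoprecipitated overnight at 4°C, resolved on 12.5% SDS-PAGE and quantified by phosphorimager. Duplicates, ≥3 repeats.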

In data set [11] the test system is Shh and Hhat in COS-1 cells. The data set can be described thus: Shh autoprocessing, Shh/Hhat levels and localization in COS-1 cells. In kind it is cell-based. To be noted: 10µM, 5h. The gist of the method: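 COS-1 cells were transfected with Shh and HA-Hhat and reseeded on coverslips after 24 h. A day later they were fixed in 4% paraformaldehyde for 20 min and permeabilized with 0.2% Triton X-100. After blocking in 3% BSA, cells took rabbit anti-Shh (1:100) and mouse anti-HA (1:200) for 1 h, then Alexa-conjugated secondaries and Hoechst for 45 min. Confocal imaging at 63X: 5–10 images per slide, ≥2 slides per condition, three experiments. Protein levels by Western blot.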

Data set [12] has as its target Hhat (Homo sapiens, UniProt Q5VTY9). The data set can be described thus: RU-SKI 43 inhibition kinetics with purified Hhat and ShhN. To be noted: Ki with respect to 125I-iodo-palmitoylCoA, noncompetitive inhibitor; purified Hhat, 125I-iodo-palmitoylCoA titrated, 38μM ShhN. In kind it is biochemical.

“Also recorded” adds a separate entry of the source.

Chain of Hhat (Q5VTY9 whole entry): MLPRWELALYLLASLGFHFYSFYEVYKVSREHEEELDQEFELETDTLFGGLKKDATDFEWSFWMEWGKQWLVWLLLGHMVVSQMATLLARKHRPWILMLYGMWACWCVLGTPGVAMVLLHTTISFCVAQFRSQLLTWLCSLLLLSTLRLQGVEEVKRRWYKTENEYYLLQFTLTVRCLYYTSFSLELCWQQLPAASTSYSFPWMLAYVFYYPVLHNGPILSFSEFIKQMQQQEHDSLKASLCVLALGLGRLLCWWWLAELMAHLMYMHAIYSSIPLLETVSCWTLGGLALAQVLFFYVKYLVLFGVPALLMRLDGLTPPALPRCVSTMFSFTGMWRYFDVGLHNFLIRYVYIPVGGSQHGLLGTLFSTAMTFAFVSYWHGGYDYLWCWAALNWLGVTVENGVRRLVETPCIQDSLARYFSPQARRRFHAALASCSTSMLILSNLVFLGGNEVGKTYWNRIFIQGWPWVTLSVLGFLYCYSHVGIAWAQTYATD

Turning to `CNC1CCC(N(Cc2cccc(-c3ccncc3)c2)C(=O)c2sc3ccccc3c2Cl)CC1` (stereo not shown) [SAG, reference compound], in data set [1] (Shh-expressing NIH 3T3 cells, 100nM SAG), the “Gli1 activation in untreated Shh-expressing cells” value is “neither SAG (Supplementary Fig. 8) nor overexpression of Smo[17] activated Gli1 to levels higher than those achieved with Shh alone”.

Consider `CCC(C)CNCC(=O)N1CCc2sccc2C1COc1cccc(C)c1` (stereo not shown) [RU-SKI 43, 2-((2-methylbutyl)amino)-1-(4-((m-tolyloxy)methyl)-6,7-dihydrothieno[3,2-c]pyridin-5(4H)-yl)ethanone], for which the “Effect on activation of Gli1 by SAG” value in data set [2] (100 nM SAG) was “does not affect exogenous Shh pathway activation; also recorded: no effect”. The “Effect on activation of Gli1 by recombinant Shh (C24II)” value in data set [2] (1μg/mL Shh (C24II)) is given as “does not affect exogenous Shh pathway activation; also recorded: no effect”. Besides, the “Fatty acylation of Wnt3a by Porcupine” value in data set [3] (10 μM) is reported as “does not inhibit Porcupine; also recorded: no effect”. Also, in data set [4] (C3H10T1/2 cocultured with COS-1 expressing Shh and Hhat, 10 μM, 72h), the “Alkaline phosphatase (AP) activity” value is “blocks paracrine Shh signaling; also recorded: reduced to baseline”. Also, the half-life (commonly the time needed for the level to fall by half in the phase considered) in data set [5] came to 17 min. Further, in data set [6], the “Palmitoylation of Fyn” value is “Neither palmitoylation of H-Ras and Fyn nor myristoylation of c-Src was affected”. The “Gli-responsive luciferase activation (FL/RL ratio)” value in [1] was “blocks Gli activation; also recorded: blocked luciferase activation”. Besides, the “Rescue of the inhibitory effect with SAG or Shh (C24II)” value in data set [1] (Shh-transfected NIH 3T3 cells, 10µM RU-SKI 43 with 100nM SAG or 1µg/mL Shh (C24II), 24h) is “not able to rescue”. Further, in [7], the “Effect on Shh signaling in SuFu−/− cells” value is “does not affect Shh pathway activation; also recorded: no effect”. In data set [8], the “Palmitoylation of H-Ras” value was “Neither palmitoylation of H-Ras and Fyn nor myristoylation of c-Src was affected”. Besides, the “Inhibition of Shh palmitoylation in cells” value in [9] (COS-1 cells expressing HA-Hhat and Shh, 0, 10 or 20 μM, 5 h) is “Dose-dependent inhibition”. Also, the “Radiolabel incorporation into ShhN in cells” value in data set [9] (COS-1 cells expressing HA-Hhat and Shh, 25 μM compound, 16 h) is “strongly inhibited”. Also, the “Palmitoylation of Shh by endogenous Hhat” value in data set [9] (COS-1 cells transfected with Shh only, 10 µM) is reported as “inhibited”. In [9] (transfected COS-1 cells, increasing amounts of Hhat, 10µM), the “Effect of Hhat overexpression on inhibition of Shh palmitoylation” value is “reduced the ability of RU-SKI 43 to inhibit Shh palmitoylation”. In addition, the “Effect of Porcupine overexpression on inhibition of Shh palmitoylation” value in [9] (transfected COS-1 cells, increasing amounts of Porcupine, 10µM) is given as “no effect”. The “Myristoylation of c-Src” value in data set [10] was “Neither palmitoylation of H-Ras and Fyn nor myristoylation of c-Src was affected”. Further, the “Shh autoprocessing, steady-state levels of Shh and Hhat, subcellular localization of Shh and Hhat” value in data set [11] is listed as “did not alter”. Further, the Ki (commonly a measure of affinity in units of concentration, obtained from inhibition or displacement) in data set [12] is 6.9 µM.

For the molecule `Cc1cc(-c2ccc(CC(=O)Nc3ccc(-c4cccnc4)cc3)cc2)ccn1` [Wnt C59, reference compound], the “Fatty acylation of Wnt3a by Porcupine” value in data set [3] (100 nM) is listed as “blocked radiolabel incorporation”.

Turning to `Cc1c(C(=O)Nc2ccc(N3C[C@@H](C)O[C@@H](C)C3)nc2)cccc1-c1ccc(OC(F)(F)F)cc1` [LDE225, reference compound], in [1], the “Gli-responsive luciferase activation (FL/RL ratio)” value is given as “blocked luciferase activation”.

B1: Noggin: the BMP inhibitor Noggin (protein, UniProt Q13253 28-232, looked up)
Noggin: QHYLHIRPAPSDNLPLVDLIEHPDPIFDPKEKDLNETLLRSLLGGHYDPGFMATSPPEDRPGGGGGAAGGAEDLAELDQLLRQRPSGAMPSEIKGLEFSEGLAQGKKQRLSKKLRRKLQMWLWSQTFCPVLYAWNDLGSRFWPRYVKVGSCFSKRSCSVPEGMVCKPSKSVHLTVLRWRCQRRGGQRCGWIPIQYPIISECKCSC
In the case of B1, the “Alkaline phosphatase (AP) activity” value in data set [4] (BMP inhibitor control, concentration not given) is “no effect”.

The record behind these values is publication PMC3604071 (Nature chemical biology, 2013).
